Experimental data taken from ChEMBL document CHEMBL4130342, “New semi-synthetic analogs of oleuropein show improved anticancer activity in vitro and in vivo” (Eur J Med Chem, 2017).

Columns and labels:
Mus musculus [1] = assay: (§1) In vivo induction of tumor-reactive immune response in C57BL/6 mouse allografted with mouse B16-F1 cells assessed as splenocyte-mediated NK-sensitive mouse YAC-1 cell lysis at 300 ug, ip administered every other day up to day 29 measured on day 29 post last dose by flow cytometric method (reference value: 1.2 to 1.7); format: functional
Procedure, shortened: (§2)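 Male C57BL/6 mice (6-8 wk) were injected sc in the right flank with 10⁵ B16.F1 cells in PBS on day 0. From day 11, when tumors were palpable, they received ip doses in 200 µL PBS every other day (8 doses; 5 mice/group). On day 29, splenocytes were co-cultured unstimulated with targets at E:T 100:1 for 6 h at 37°C. CD107a/b MFI was read by flow cytometry, 2 mice/group tested individually.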

PBMC [2] = assay: Induction of apoptosis in human PBMC assessed as late apoptotic cells at 400 ug/ml after 24 hrs by propidium iodide staining-based flow cytometric method (reference value: 0.6%); format: cell-based
Mus musculus [3] = assay: as §1, with “syngeneic” for “NK-sensitive”, “B16-F1” for “YAC-1”, “600” for “300”, “3.3” for “1.2”, “3.9)” for “1.7)”; format: functional; procedure, shortened: as §2
PBMC [4] = assay: Induction of apoptosis in human PBMC assessed as early apoptotic cells at 300 ug/ml after 24 hrs by propidium iodide staining-based flow cytometric method (reference value: 0.1%); format: cell-based
PBMC [5] = assay: Induction of apoptosis in human PBMC assessed as necrotic cells at 600 ug/ml after 24 hrs by propidium iodide staining-based flow cytometric method (reference value: 1%); format: cell-based
PBMC [6] = assay: Induction of apoptosis in human PBMC assessed as necrotic cells at 400 ug/ml after 24 hrs by propidium iodide staining-based flow cytometric method (reference value: 1%); format: cell-based
B16-F1 [7] = assay: Induction of apoptosis in mouse B16-F1 cells assessed as early apoptotic cells at 283.90 uM after 24 hrs by propidium iodide staining-based flow cytometric method (reference value: 0.5%); format: functional
Mus musculus [8] = assay: Toxicity in C57BL/6 mouse allografted with mouse B16-F1 cells assessed as effect on mouse survival at 600 ug, ip administered every other day up to day 29; format: organism-based; conditions: in vivo
Procedure, shortened: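 Male C57BL/6 mice (6-8 wk) were injected sc with 10⁵ B16.F1 cells on day 0. From day 11 they received ip doses in 200 µL PBS every other day, 8 doses in total, with PBS controls. Tumors were caliper-measured every two days and the animals monitored to day 29 for signs of toxicity. Groups of 5.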

PBMC [9] = assay: Induction of apoptosis in human PBMC assessed as early apoptotic cells at 500 ug/ml after 24 hrs by propidium iodide staining-based flow cytometric method (reference value: 0.1%); format: cell-based
B16-F1 [10] = assay: Induction of apoptosis in mouse B16-F1 cells assessed as necrotic cells at 283.90 uM after 24 hrs by propidium iodide staining-based flow cytometric method (reference value: 0.4%); format: functional
PBMC [11] = assay: Induction of apoptosis in human PBMC assessed as early apoptotic cells at 400 ug/ml after 24 hrs by propidium iodide staining-based flow cytometric method (reference value: 0.1%); format: cell-based
[12] = Antiproliferative activity against human FM3 cells after 72 hrs by MTT reduction assay; format: functional, cell-based
Procedure, shortened: (§3)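 MTT reduction assay; adherent lines left to adhere overnight, suspension lines (HL-60, K562) seeded on the day. […] Incubation was 72 h at 37°C, with MTT added for the last 4 h. OD read at 545 nm (reference 690 nm). IC50 from 100(A0-A)/A0=50; means ± SD of 3 independent experiments.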

PBMC [13] = assay: Induction of apoptosis in human PBMC assessed as late apoptotic cells at 600 ug/ml after 24 hrs by propidium iodide staining-based flow cytometric method (reference value: 0.6%); format: cell-based
B16-F1 [14] = assay: Induction of apoptosis in mouse B16-F1 cells assessed as late apoptotic cells at 283.90 uM after 72 hrs by propidium iodide staining-based flow cytometric method (reference value: 1.4%); format: functional
MCF7 = assay: Antiproliferative activity against human MCF7 cells after 72 hrs by MTT reduction assay; format: functional, cell-based; conditions: MCF7, 72 h; procedure, shortened: as §3
B16-F1 [15] = assay: Induction of apoptosis in mouse B16-F1 cells assessed as late apoptotic cells at 283.90 uM after 24 hrs by propidium iodide staining-based flow cytometric method (reference value: 0.9%); format: functional
SK-BR-3 = assay: Antiproliferative activity against human SKBR3 cells after 72 hrs by MTT reduction assay; format: functional, cell-based; conditions: SK-BR-3, 72 h; procedure, shortened: as §3
B16-F1 [16] = assay: Induction of apoptosis in mouse B16-F1 cells assessed as early apoptotic cells at 283.90 uM after 72 hrs by propidium iodide staining-based flow cytometric method (reference value: 0.4%); format: functional
PBMC [17] = assay: Induction of apoptosis in human PBMC assessed as early apoptotic cells at 600 ug/ml after 24 hrs by propidium iodide staining-based flow cytometric method (reference value: 0.1%); format: cell-based
Mus musculus [18] = assay: as §1, with “600” for “300”; format: functional; procedure, shortened: as §2
B16-F1 [19] = assay: Induction of apoptosis in mouse B16-F1 cells assessed as necrotic cells at 283.90 uM after 48 hrs by propidium iodide staining-based flow cytometric method (reference value: 1%); format: functional
PBMC [20] = assay: Induction of apoptosis in human PBMC assessed as necrotic cells at 300 ug/ml after 24 hrs by propidium iodide staining-based flow cytometric method (reference value: 1%); format: cell-based
PBMC [21] = assay: Induction of apoptosis in human PBMC assessed as late apoptotic cells at 500 ug/ml after 24 hrs by propidium iodide staining-based flow cytometric method (reference value: 0.6%); format: cell-based
HCT-116 = assay: Antiproliferative activity against human HCT116 cells after 72 hrs by MTT reduction assay; format: functional, cell-based; conditions: HCT-116, 72 h
Procedure, shortened: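 MTT reduction assay; adherent lines left to adhere overnight, suspension lines (HL-60, K562) seeded on the day. Incubation was 72 h at 37°C, with MTT added for the last 4 h.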

PBMC [22] = assay: Induction of apoptosis in human PBMC assessed as early apoptotic cells at 150 ug/ml after 24 hrs by propidium iodide staining-based flow cytometric method (reference value: 0.1%); format: cell-based
B16-F1 [23] = assay: Antitumor activity against mouse B16-F1 cells allografted in ip dosed C57BL/6 mouse assessed as tumor growth inhibition administered every other day up to day 29 measured on day 29 post last dose; format: functional, organism-based
Procedure, shortened: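 Male C57BL/6 mice, 6-8 weeks old, received 10^5 B16.F1 cells sc in the right flank on day 0. From day 11 (palpable tumors), 5 mice/group were randomized and given ip doses in 200 µL PBS every other day, 8 doses in total, up to day 29. Control group received PBS. Tumors were measured by caliper every two days; volume = 1/2(length × width²).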

HeLa = assay: Antiproliferative activity against human HeLa cells after 72 hrs by MTT reduction assay; format: functional, cell-based; procedure, shortened: as §3
K562 = assay: Antiproliferative activity against human K562 cells after 72 hrs by MTT reduction assay; format: functional, cell-based; conditions: K562, 72 h; procedure, shortened: as §3
PBMC [24] = assay: Induction of apoptosis in human PBMC assessed as necrotic cells at 500 ug/ml after 24 hrs by propidium iodide staining-based flow cytometric method (reference value: 1%); format: cell-based

C/C=C1/[C@H](O[C@@H]2O[C@H](CO)[C@@H](O)[C@H](O)[C@H]2O)OC=C(C(=O)OC)[C@H]1CC(=O)OCCc1ccc(O)c(O)c1 [OLEUROPEIN]
Flu intensity (Mus musculus [1]): 2.3 - 2.7
Activity (PBMC [2]): 3%
Flu intensity (Mus musculus [3]): 6.6 - 7.5
Activity (PBMC [4]): 1.2%
Activity (PBMC [5]): 16.4%
Activity (PBMC [6]): 4.3%
Activity (B16-F1 [7]): 9.3%
Activity (Mus musculus [8]): Non-Toxic
Activity (PBMC [9]): 3.1%
Activity (B16-F1 [10]): 2.1%
Activity (PBMC [11]): 1.6%
IC50 [12]: 269 to 275 µM
Activity (PBMC [13]): 12.4%
Activity (B16-F1 [14]): 15.5%
IC50 (MCF7): 162 to 170 µM
Activity (B16-F1 [15]): 6.9%
IC50 (SK-BR-3): 160 µM
Activity (B16-F1 [16]): 22.5%
Activity (PBMC [17]): 6.5%
Flu intensity (Mus musculus [18]): 2.9 - 3.3
Activity (B16-F1 [19]): 4.2%
Activity (PBMC [20]): 3.9%
Activity (PBMC [21]): 6.3%
IC50 (HCT-116): 182 to 185 µM
Activity (PBMC [22]): 0.8%
TGI (B16-F1 [23]): Dose-dependent effect
IC50 (HeLa): 265 to 276 µM
IC50 (K562): 64.7 µM
Activity (PBMC [24]): 10.3%
